≈ marks a conversion by molar mass, not a printed value.
Tests used:
Staphylococcus aureus [1] = experiment: Antimicrobial activity against methicillin-resistant Staphylococcus aureus USA100 assessed as reduction in bacterial growth incubated for 18 to 20 hrs at 37 degC by broth microdilution method; type: functional
Procedure, shortened: (§1)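 Modified CLSI broth microdilution. Bacterial suspension of about 1 × 10^5 CFU/mL in tryptic soy broth. Each agent was added in triplicate to the first row and serially diluted down the plate. Plates were incubated at 37 °C for 18-20 h. MIC was read as the lowest concentration with no visible growth.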

Staphylococcus aureus [2] = experiment: Antimicrobial activity against methicillin-resistant Staphylococcus aureus USA500 assessed as reduction in bacterial growth incubated for 18 to 20 hrs at 37 degC by broth microdilution method; type: functional; procedure, shortened: as §1
Staphylococcus aureus [3] = experiment: Antimicrobial activity against vancomycin-intermediate-resistant Staphylococcus aureus NRS1 assessed as reduction in bacterial growth incubated for 18 to 20 hrs at 37 degC by broth microdilution method; type: functional; procedure, shortened: as §1
Staphylococcus aureus [4] = experiment: Antimicrobial activity against methicillin-resistant Staphylococcus aureus USA700 assessed as reduction in bacterial growth incubated for 18 to 20 hrs at 37 degC by broth microdilution method; type: functional; procedure, shortened: as §1
Staphylococcus aureus [5] = experiment: Antimicrobial activity against methicillin-sensitive Staphylococcus aureus NRS72 assessed as reduction in bacterial growth incubated for 18 to 20 hrs at 37 degC by broth microdilution method; type: functional; procedure, shortened: as §1
Staphylococcus aureus [6] = experiment: Antimicrobial activity against methicillin-resistant Staphylococcus aureus NRS119 assessed as reduction in bacterial growth incubated for 18 to 20 hrs at 37 degC by broth microdilution method; type: functional; procedure, shortened: as §1
Staphylococcus aureus [7] = experiment: Antimicrobial activity against vancomycin-resistant Staphylococcus aureus VRS2 assessed as reduction in bacterial growth incubated for 18 to 20 hrs at 37 degC by broth microdilution method; type: functional; procedure, shortened: as §1
Staphylococcus aureus [8] = experiment: Antimicrobial activity against methicillin-resistant Staphylococcus aureus USA300 assessed as reduction in bacterial growth incubated for 18 to 20 hrs at 37 degC by broth microdilution method; type: functional; procedure, shortened: as §1
Staphylococcus aureus [9] = experiment: Antimicrobial activity against methicillin-resistant Staphylococcus aureus USA200 assessed as reduction in bacterial growth incubated for 18 to 20 hrs at 37 degC by broth microdilution method; type: functional; procedure, shortened: as §1
J774 [10] = experiment: Cytotoxicity against mouse J774 cells assessed as reduction in cell viability at 32 uM incubated for 2 hrs by MTS assay; type: cell-based; conditions: j774, 2 h
Procedure, shortened: (§2)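 Murine J774 macrophages grown in DMEM with 10% FBS at 37 °C, 5% CO2. Compounds were tested in triplicate at 16, 32, 64 and 128 μM for 2 h, with DMSO-matched vehicle controls. MTS reagent was then added and absorbance read at OD490. Viability is given as percent of DMSO-treated cells (mean of triplicate ± standard deviation), compared by paired t-test (P < 0.05).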

J774 [11] = type: cell-based; conditions: mouse, j774, 2 h, 128 µM
J774 [12] = experiment: Cytotoxicity against mouse J774 cells assessed as reduction in cell viability at 64 uM incubated for 2 hrs by MTS assay; type: cell-based; conditions: j774, 2 h; procedure, shortened: as §2

Compound	MIC (Staphylococcus aureus [1]) [µM]	MIC (Staphylococcus aureus [2]) [µM]	MIC (Staphylococcus aureus [3]) [µM]	MIC (Staphylococcus aureus [4]) [µM]	MIC (Staphylococcus aureus [5]) [µM]	MIC (Staphylococcus aureus [6]) [µM]	MIC (Staphylococcus aureus [7]) [µM]	MIC (Staphylococcus aureus [8]) [µM]	MIC (Staphylococcus aureus [9]) [µM]	Activity (J774 [10])	Activity (J774 [11])	Activity (J774 [12])
[C-]#[N+]c1ccccc1-c1ccccc1	16 (≈ 2.87 µg/mL)	> 128	8 (≈ 1.43 µg/mL)	16 (≈ 2.87 µg/mL)	> 128	> 128	> 128	> 128	16 (≈ 2.87 µg/mL)			
[C-]#[N+]c1ccccc1CP(=O)(OCC)OCC	> 128	> 128	128 (≈ 32.4 µg/mL)	> 128	> 128	> 128	> 128	> 128	128 (≈ 32.4 µg/mL)			
[C-]#[N+]c1ccccc1/C=C(\C)c1ccccc1	8 (≈ 1.75 µg/mL)	> 128	4 (≈ 0.877 µg/mL)	16 (≈ 3.51 µg/mL)	8 (≈ 1.75 µg/mL)	> 128	> 128	> 128	64 (≈ 14 µg/mL)			
[C-]#[N+]c1ccccc1/C=C(\CCC)c1ccccc1	16 (≈ 3.96 µg/mL)	16 (≈ 3.96 µg/mL)	8 (≈ 1.98 µg/mL)	16 (≈ 3.96 µg/mL)	16 (≈ 3.96 µg/mL)	32 (≈ 7.91 µg/mL)	32 (≈ 7.91 µg/mL)	32 (≈ 7.91 µg/mL)	16 (≈ 3.96 µg/mL)			
[C-]#[N+]c1ccccc1/C=C(\CCCC)c1ccccc1	32 (≈ 8.36 µg/mL)	32 (≈ 8.36 µg/mL)	16 (≈ 4.18 µg/mL)	16 (≈ 4.18 µg/mL)	32 (≈ 8.36 µg/mL)	> 128	64 (≈ 16.7 µg/mL)	> 128	32 (≈ 8.36 µg/mL)			
[C-]#[N+]c1ccccc1C=C(c1ccccc1)c1ccccc1	8 (≈ 2.25 µg/mL)	8 (≈ 2.25 µg/mL)	4 (≈ 1.13 µg/mL)	4 (≈ 1.13 µg/mL)	8 (≈ 2.25 µg/mL)	16 (≈ 4.5 µg/mL)	16 (≈ 4.5 µg/mL)	16 (≈ 4.5 µg/mL)	8 (≈ 2.25 µg/mL)			
[C-]#[N+]c1ccccc1/C=C(\CC)c1ccc(F)cc1	16 (≈ 4.02 µg/mL)	16 (≈ 4.02 µg/mL)	8 (≈ 2.01 µg/mL)	8 (≈ 2.01 µg/mL)	8 (≈ 2.01 µg/mL)	64 (≈ 16.1 µg/mL)	32 (≈ 8.04 µg/mL)	32 (≈ 8.04 µg/mL)	16 (≈ 4.02 µg/mL)			
[C-]#[N+]c1ccccc1/C=C(\CC)c1ccc(C(F)(F)F)cc1			8 (≈ 2.41 µg/mL)		8 (≈ 2.41 µg/mL)	64 (≈ 19.3 µg/mL)	16 (≈ 4.82 µg/mL)	32 (≈ 9.64 µg/mL)				
[C-]#[N+]c1ccccc1/C=C(\CC)c1ccc(OC)cc1			4 (≈ 1.05 µg/mL)	4 (≈ 1.05 µg/mL)		> 128	8 (≈ 2.11 µg/mL)	16 (≈ 4.21 µg/mL)		Non-toxic	Toxic	Toxic
[C-]#[N+]c1ccccc1/C=C(\CC)c1cccc(C(F)(F)F)c1	4 (≈ 1.21 µg/mL)		2 (≈ 0.603 µg/mL)	2 (≈ 0.603 µg/mL)	4 (≈ 1.21 µg/mL)		8 (≈ 2.41 µg/mL)	> 128		Non-toxic	Toxic	Toxic
[C-]#[N+]c1ccccc1/C=C/c1cccc(C(F)(F)F)c1	4 (≈ 1.09 µg/mL)		2 (≈ 0.547 µg/mL)	4 (≈ 1.09 µg/mL)	2 (≈ 0.547 µg/mL)		8 (≈ 2.19 µg/mL)		4 (≈ 1.09 µg/mL)	Non-toxic	Toxic	Non-toxic
[C-]#[N+]c1ccccc1/C=C/c1ccc(CCCC)cc1		> 128			> 128	> 128	> 128	> 128	> 128			
[C-]#[N+]c1ccccc1/C=C/c1ccc([N+](=O)[O-])cc1	4 (≈ 1 µg/mL)		4 (≈ 1 µg/mL)		2 (≈ 0.501 µg/mL)	16 (≈ 4 µg/mL)	8 (≈ 2 µg/mL)		4 (≈ 1 µg/mL)	Toxic	Toxic	Toxic
[C-]#[N+]c1ccccc1C=C1CCCCC1	16 (≈ 3.16 µg/mL)	> 128	4 (≈ 0.789 µg/mL)	16 (≈ 3.16 µg/mL)	8 (≈ 1.58 µg/mL)	> 128	> 128	> 128	64 (≈ 12.6 µg/mL)			
[C-]#[N+]c1cccc(/C=C/c2ccccn2)c1	32 (≈ 6.6 µg/mL)	64 (≈ 13.2 µg/mL)	128 (≈ 26.4 µg/mL)	64 (≈ 13.2 µg/mL)	64 (≈ 13.2 µg/mL)	128 (≈ 26.4 µg/mL)	128 (≈ 26.4 µg/mL)	32 (≈ 6.6 µg/mL)	64 (≈ 13.2 µg/mL)			
[C-]#[N+]c1ccc(/C=C/c2ccccn2)cc1	128 (≈ 26.4 µg/mL)	64 (≈ 13.2 µg/mL)	64 (≈ 13.2 µg/mL)	128 (≈ 26.4 µg/mL)	64 (≈ 13.2 µg/mL)	128 (≈ 26.4 µg/mL)	64 (≈ 13.2 µg/mL)	32 (≈ 6.6 µg/mL)	128 (≈ 26.4 µg/mL)			
[C-]#[N+]c1cccc(/C=C/c2cccnc2)c1	32 (≈ 6.6 µg/mL)	64 (≈ 13.2 µg/mL)	64 (≈ 13.2 µg/mL)	64 (≈ 13.2 µg/mL)	64 (≈ 13.2 µg/mL)	64 (≈ 13.2 µg/mL)	64 (≈ 13.2 µg/mL)	32 (≈ 6.6 µg/mL)	64 (≈ 13.2 µg/mL)			
[C-]#[N+]c1ccc(/C=C/c2cccnc2)cc1	16 (≈ 3.3 µg/mL)	32 (≈ 6.6 µg/mL)	32 (≈ 6.6 µg/mL)	16 (≈ 3.3 µg/mL)	16 (≈ 3.3 µg/mL)	64 (≈ 13.2 µg/mL)	8 (≈ 1.65 µg/mL)		32 (≈ 6.6 µg/mL)	Non-toxic	Toxic	Non-toxic
[C-]#[N+]c1ccccc1/C=C/c1ccncc1	32 (≈ 6.6 µg/mL)	32 (≈ 6.6 µg/mL)	64 (≈ 13.2 µg/mL)	32 (≈ 6.6 µg/mL)	64 (≈ 13.2 µg/mL)	64 (≈ 13.2 µg/mL)	64 (≈ 13.2 µg/mL)	32 (≈ 6.6 µg/mL)	32 (≈ 6.6 µg/mL)			
[C-]#[N+]c1cccc(/C=C/c2ccncc2)c1	32 (≈ 6.6 µg/mL)	64 (≈ 13.2 µg/mL)	32 (≈ 6.6 µg/mL)	64 (≈ 13.2 µg/mL)	64 (≈ 13.2 µg/mL)	32 (≈ 6.6 µg/mL)	64 (≈ 13.2 µg/mL)	32 (≈ 6.6 µg/mL)	64 (≈ 13.2 µg/mL)			
[C-]#[N+]c1ccc(/C=C/c2ccncc2)cc1	8 (≈ 1.65 µg/mL)		8 (≈ 1.65 µg/mL)	8 (≈ 1.65 µg/mL)	2 (≈ 0.412 µg/mL)		4 (≈ 0.825 µg/mL)		8 (≈ 1.65 µg/mL)	Non-toxic	Toxic	Non-toxic
[C-]#[N+]c1ccc(/C=C/c2ccccc2)cc1	4 (≈ 0.821 µg/mL)	16 (≈ 3.28 µg/mL)	> 128	64 (≈ 13.1 µg/mL)	4 (≈ 0.821 µg/mL)	> 128	> 128	4 (≈ 0.821 µg/mL)	32 (≈ 6.57 µg/mL)	Non-toxic	Non-toxic	Non-toxic
N#Cc1ccccc1/C=C/c1ccccc1	> 128	> 128	> 128	> 128	> 128	> 128	> 128	> 128	> 128			
[C-]#[N+]c1ccc(C)cc1-c1ccc(C(C)(C)C)cc1	16 (≈ 3.99 µg/mL)	> 128	4 (≈ 0.997 µg/mL)	16 (≈ 3.99 µg/mL)	> 128	64 (≈ 16 µg/mL)	> 128	> 128	16 (≈ 3.99 µg/mL)			
[C-]#[N+]c1ccc(C)cc1-c1ccc(C(F)(F)F)cc1	> 128	> 128	> 128	> 128	> 128	> 128	> 128	> 128	> 128			
[C-]#[N+]c1ccccc1-c1ccc2ccccc2c1	16 (≈ 3.67 µg/mL)	32 (≈ 7.34 µg/mL)	4 (≈ 0.917 µg/mL)	16 (≈ 3.67 µg/mL)	16 (≈ 3.67 µg/mL)	32 (≈ 7.34 µg/mL)	64 (≈ 14.7 µg/mL)	64 (≈ 14.7 µg/mL)	64 (≈ 14.7 µg/mL)	Non-toxic	Toxic	Non-toxic
Nc1ccccc1CCc1ccccc1	> 128	> 64	8 (≈ 1.58 µg/mL)	> 64	> 128	> 128	> 64	> 128	32 (≈ 6.31 µg/mL)			
[C-]#[N+]c1ccccc1CCc1ccccc1	4 (≈ 0.829 µg/mL)	128 (≈ 26.5 µg/mL)	2 (≈ 0.415 µg/mL)	32 (≈ 6.63 µg/mL)	64 (≈ 13.3 µg/mL)	2 (≈ 0.415 µg/mL)	64 (≈ 13.3 µg/mL)	4 (≈ 0.829 µg/mL)	16 (≈ 3.32 µg/mL)			
CC(=O)NC[C@H]1CN(c2ccc(N3CCOCC3)c(F)c2)C(=O)O1 [LINEZOLID]	< 1	< 1	< 1	2 (≈ 0.675 µg/mL)	2 (≈ 0.675 µg/mL)	64 (≈ 21.6 µg/mL)	< 1	2 (≈ 0.675 µg/mL)	2 (≈ 0.675 µg/mL)			
CN[C@H](CC(C)C)C(=O)N[C@H]1C(=O)N[C@@H](CC(N)=O)C(=O)N[C@H]2C(=O)N[C@H]3C(=O)N[C@H](C(=O)N[C@H](C(=O)O)c4cc(O)cc(O)c4-c4cc3ccc4O)[C@H](O)c3ccc(c(Cl)c3)Oc3cc2cc(c3O[C@@H]2O[C@H](CO)[C@@H](O)[C@H](O)[C@H]2O[C@H]2C[C@](C)(N)[C@H](O)[C@H](C)O2)Oc2ccc(cc2Cl)[C@H]1O [VANCOMYCIN]	2 (≈ 2.9 µg/mL)	4 (≈ 5.8 µg/mL)	8 (≈ 11.6 µg/mL)		< 1		128 (≈ 186 µg/mL)					

— ChEMBL document CHEMBL3611989, “Discovery and characterization of aryl isonitriles as a new class of compounds versus methicillin- and vancomycin-resistant Staphylococcus aureus” (Eur J Med Chem, 2015)
